Experimental data as given in ChEMBL document CHEMBL1125797, “Synthesis, characterization and myocardial uptake of cationic bis(arene)technetium(I) complexes” (J Med Chem, 1991).

Experiments:
Rattus norvegicus = species on record: Rattus norvegicus; test: The compound was tested for the plasma binding in rat; type: functional
Method in brief: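 Plasma protein binding was measured in rat plasma samples collected during the rat biodistribution studies, after tail vein injection of the 99mTc complex in saline (~25 μCi/kg).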

Homo sapiens = species on record: Homo sapiens; test: The compound was tested for the plasma binding in human; type: functional
Method in brief: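 Fresh heparinized human plasma (1.0 mL, obtained daily) was spiked with 0.02 mL test solution and incubated about 15 min. Duplicate samples went through saline-equilibrated Sephadex G-25 desalting columns by centrifugation. Eluate and gel were γ-counted for 1 min or to 1% σ error. % bound = net cpm eluate / net cpm (eluate + gel) × 100.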

Work on Bis(m-xylene)technetium yielded a PPB (Rattus norvegicus) of 12% and a PPB (Homo sapiens) of 11%.
